Reference: ChEMBL document CHEMBL1129251 (J Med Chem, 1996)

Experiments:
[1] = target: T1, Adrenergic receptor alpha-1 (Rattus norvegicus, UniProt P15823+P23944+P43140); assay: Alpha-1 adrenergic receptor binding affinity in rat brain membranes; format: cell membranes
T1 sequence (P15823 whole entry): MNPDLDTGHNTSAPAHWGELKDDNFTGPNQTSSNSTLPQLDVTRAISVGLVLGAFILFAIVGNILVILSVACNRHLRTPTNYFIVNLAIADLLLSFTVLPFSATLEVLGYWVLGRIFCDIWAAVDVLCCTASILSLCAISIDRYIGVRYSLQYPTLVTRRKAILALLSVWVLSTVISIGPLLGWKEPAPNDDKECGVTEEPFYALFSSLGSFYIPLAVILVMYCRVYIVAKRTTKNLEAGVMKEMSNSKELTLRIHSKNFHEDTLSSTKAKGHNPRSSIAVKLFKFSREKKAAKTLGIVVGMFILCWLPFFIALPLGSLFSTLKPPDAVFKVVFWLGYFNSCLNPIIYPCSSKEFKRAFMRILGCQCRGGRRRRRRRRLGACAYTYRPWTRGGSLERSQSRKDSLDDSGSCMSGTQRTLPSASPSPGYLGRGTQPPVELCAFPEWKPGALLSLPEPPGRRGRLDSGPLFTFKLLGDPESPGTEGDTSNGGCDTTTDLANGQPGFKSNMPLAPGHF
T1 sequence (P23944 whole entry): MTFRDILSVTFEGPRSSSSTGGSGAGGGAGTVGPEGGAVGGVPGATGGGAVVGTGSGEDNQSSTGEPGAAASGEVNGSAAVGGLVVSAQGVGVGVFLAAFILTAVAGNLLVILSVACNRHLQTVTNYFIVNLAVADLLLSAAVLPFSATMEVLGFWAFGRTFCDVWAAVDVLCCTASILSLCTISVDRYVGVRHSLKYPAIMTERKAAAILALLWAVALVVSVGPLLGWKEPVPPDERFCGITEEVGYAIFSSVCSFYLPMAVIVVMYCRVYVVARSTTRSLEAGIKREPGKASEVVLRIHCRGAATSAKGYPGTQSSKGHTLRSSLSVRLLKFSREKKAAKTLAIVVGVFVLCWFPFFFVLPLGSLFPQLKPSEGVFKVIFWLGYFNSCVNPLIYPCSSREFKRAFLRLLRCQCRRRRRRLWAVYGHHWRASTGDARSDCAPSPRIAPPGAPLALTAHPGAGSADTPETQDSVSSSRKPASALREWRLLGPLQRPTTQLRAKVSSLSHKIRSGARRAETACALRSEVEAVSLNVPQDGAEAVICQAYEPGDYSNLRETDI
T1 sequence (P43140 whole entry): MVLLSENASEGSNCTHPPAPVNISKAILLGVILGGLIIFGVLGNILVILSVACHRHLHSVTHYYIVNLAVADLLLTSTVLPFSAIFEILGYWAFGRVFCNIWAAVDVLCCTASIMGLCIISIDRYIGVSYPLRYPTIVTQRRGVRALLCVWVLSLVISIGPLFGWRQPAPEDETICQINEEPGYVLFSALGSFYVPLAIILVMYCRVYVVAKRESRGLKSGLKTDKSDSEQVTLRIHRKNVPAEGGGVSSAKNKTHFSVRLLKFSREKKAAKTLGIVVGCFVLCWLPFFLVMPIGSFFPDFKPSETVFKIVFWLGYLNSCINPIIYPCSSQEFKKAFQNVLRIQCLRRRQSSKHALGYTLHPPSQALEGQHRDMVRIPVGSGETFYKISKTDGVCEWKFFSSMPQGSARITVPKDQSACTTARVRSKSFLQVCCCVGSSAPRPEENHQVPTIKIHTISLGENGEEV
Procedure, shortened: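 Rat frontal cortex membranes, washed in 50 mM Tris-HCl/10 mM MgCl2 pH 7.4, at about 300 µg/mL protein. Labelled with 0.1 nM [3H]prazosin in the same buffer. Nonspecific binding set by 10 µM phentolamine. 30 °C for 30 min, then filtration and scintillation counting, in triplicate.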

[2] = Selectivity ratio of Ki of alpha-1 adrenergic receptor to alpha-2 receptor
[3] = target: T2, Adrenergic receptor alpha-2 (Rattus norvegicus, UniProt P22086+P19328+P22909); assay: Alpha-2 adrenergic receptor binding affinity was tested against membrane preparations of rat brain using 0.2 nM [3H]rauwolscine as radioligand
T2 sequence (P22086 whole entry): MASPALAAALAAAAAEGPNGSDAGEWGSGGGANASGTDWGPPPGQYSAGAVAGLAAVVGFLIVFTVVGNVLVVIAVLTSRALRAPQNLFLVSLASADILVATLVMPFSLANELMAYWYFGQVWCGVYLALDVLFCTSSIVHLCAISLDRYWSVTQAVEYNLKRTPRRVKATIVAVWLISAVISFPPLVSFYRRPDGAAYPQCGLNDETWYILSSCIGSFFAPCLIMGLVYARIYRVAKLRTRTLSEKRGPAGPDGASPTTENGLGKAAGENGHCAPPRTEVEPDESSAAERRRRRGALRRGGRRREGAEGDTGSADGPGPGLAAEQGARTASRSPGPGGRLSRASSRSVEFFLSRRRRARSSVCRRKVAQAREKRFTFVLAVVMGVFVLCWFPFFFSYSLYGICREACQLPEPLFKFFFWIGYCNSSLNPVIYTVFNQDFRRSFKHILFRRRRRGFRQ
T2 sequence (P19328 whole entry): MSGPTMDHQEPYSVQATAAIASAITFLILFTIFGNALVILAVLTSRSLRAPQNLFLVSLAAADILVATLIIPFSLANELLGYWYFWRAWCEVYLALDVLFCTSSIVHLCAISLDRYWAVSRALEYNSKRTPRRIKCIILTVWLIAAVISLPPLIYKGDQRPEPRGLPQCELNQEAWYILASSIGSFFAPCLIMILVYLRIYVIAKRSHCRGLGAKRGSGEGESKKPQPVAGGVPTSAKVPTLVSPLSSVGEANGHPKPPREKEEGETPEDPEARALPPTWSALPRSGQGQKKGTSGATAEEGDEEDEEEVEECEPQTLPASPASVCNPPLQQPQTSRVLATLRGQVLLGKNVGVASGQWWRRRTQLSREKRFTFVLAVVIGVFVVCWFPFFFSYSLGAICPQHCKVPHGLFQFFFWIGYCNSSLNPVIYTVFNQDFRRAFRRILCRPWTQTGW
T2 sequence (P22909 whole entry): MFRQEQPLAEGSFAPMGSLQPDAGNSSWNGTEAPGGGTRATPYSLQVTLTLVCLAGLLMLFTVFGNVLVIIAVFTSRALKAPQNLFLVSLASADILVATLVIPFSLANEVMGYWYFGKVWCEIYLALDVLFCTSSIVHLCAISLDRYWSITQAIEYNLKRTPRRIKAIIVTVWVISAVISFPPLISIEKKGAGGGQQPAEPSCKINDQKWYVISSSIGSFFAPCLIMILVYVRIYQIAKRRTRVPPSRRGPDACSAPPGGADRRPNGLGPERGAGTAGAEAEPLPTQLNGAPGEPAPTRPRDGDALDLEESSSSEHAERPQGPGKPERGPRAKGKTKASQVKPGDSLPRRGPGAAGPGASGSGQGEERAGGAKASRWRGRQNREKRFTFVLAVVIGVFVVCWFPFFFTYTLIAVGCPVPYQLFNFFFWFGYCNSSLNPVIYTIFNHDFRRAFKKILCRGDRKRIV
Procedure, shortened: (§1)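 Rat frontal cortex membranes at about 500 µg/mL protein, labelled with [3H]rauwolscine in Tris buffer pH 7.4 containing 10 mM EDTA. Nonspecific binding set by 10 µM phentolamine. 30 °C for 30 min, then filtration and scintillation counting, in triplicate.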

[4] = target: T3, Adrenergic receptor alpha-1 (Rattus norvegicus) (UniProt P15823+P23944+P43140); assay: Antagonistic activity against Alpha-1 adrenergic receptor in rat aorta; format: functional, tissue-based
Procedure, shortened: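 Rat aorta rings (rats 150-300 g, either sex) contracted by cumulative phenylephrine, with and without the antagonist. KB = [B]/(DR − 1), where DR is the dose ratio in the presence and absence of the antagonist.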

[5] = target: T4, Adrenergic receptor alpha-2 (Homo sapiens, UniProt P08913+P18825+P18089); assay: Alpha-2 adrenergic receptor antagonistic activity in human blood platelets.; format: functional, tissue-based
T4 sequence (P08913 whole entry): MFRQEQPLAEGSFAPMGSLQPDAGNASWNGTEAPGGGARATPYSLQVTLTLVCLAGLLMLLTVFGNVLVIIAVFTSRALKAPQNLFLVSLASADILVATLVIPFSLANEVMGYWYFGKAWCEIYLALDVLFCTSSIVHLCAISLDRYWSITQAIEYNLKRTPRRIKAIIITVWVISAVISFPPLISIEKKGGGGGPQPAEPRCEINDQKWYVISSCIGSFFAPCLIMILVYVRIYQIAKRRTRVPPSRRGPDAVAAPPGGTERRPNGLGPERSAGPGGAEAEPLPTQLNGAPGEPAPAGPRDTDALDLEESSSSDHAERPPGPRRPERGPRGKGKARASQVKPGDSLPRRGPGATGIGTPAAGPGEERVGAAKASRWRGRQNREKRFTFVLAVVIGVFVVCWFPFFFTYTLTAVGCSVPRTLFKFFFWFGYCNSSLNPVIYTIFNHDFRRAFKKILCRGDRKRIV
T4 sequence (P18825 whole entry): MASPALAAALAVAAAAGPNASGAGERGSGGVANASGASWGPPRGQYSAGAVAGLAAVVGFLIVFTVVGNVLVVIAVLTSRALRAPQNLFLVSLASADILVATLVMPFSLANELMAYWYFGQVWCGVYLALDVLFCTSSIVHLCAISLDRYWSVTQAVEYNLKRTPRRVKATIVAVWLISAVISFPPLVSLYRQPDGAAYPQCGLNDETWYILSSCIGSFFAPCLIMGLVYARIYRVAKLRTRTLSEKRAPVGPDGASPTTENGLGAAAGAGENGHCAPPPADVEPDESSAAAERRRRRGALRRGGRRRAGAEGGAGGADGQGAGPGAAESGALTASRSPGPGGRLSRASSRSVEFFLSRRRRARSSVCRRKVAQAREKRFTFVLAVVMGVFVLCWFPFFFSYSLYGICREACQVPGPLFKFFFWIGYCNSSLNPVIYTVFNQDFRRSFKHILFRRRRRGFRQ
T4 sequence (P18089 whole entry): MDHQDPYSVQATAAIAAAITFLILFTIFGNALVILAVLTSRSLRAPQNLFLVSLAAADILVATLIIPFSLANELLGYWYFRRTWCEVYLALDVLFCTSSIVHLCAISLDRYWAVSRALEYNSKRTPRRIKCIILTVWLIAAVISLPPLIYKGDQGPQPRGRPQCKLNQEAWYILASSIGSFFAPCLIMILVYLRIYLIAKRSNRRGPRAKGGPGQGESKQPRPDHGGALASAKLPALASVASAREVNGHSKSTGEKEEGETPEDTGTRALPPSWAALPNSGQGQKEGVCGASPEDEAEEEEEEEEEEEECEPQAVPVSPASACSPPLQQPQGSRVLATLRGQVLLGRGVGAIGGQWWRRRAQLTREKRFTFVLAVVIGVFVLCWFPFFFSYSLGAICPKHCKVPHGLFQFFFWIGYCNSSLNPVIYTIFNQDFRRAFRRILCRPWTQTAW
Procedure, shortened: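 Human platelet-rich plasma pretreated with 1 mM aspirin. Inhibitor at various concentrations added 1 min before epinephrine (30-100 µM).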

[6] = Alpha 2 antagonistic adrenoceptor activity in human blood platelets Potency ratio: IC50(medetomidine)/IC50(analog); format: functional
Procedure, shortened: (§2)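 Inhibition of epinephrine (30-100 µM)-induced primary-wave aggregation in aspirin (1 mM)-treated human platelet-rich plasma, with inhibitor added 1 min before agonist.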

[7] = target: T2, Adrenergic receptor alpha-2; assay: Alpha-2 adrenergic receptor binding affinity was tested against membrane preparations of rat brain.; procedure, shortened: as §1
[8] = target: T3, Adrenergic receptor alpha-1 (Rattus norvegicus); assay: Agonistic activity against Alpha-1 adrenergic receptor in rat aorta expressed as percent maximal analog response relative to phenylephrine as 100%; format: functional, tissue-based
Procedure, shortened: (§3)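 Aorta from rats of 150-300 g, either sex. Tissue checked with 30 nM phenylephrine, then a cumulative phenylephrine curve. After 90 min the test agent was added cumulatively. Contraction expressed as % of the maximum to 1 µM phenylephrine (= 100%). EC50 is the molar 50% effective concentration; Emax is the maximal response relative to phenylephrine.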

[9] = alpha 2 antagonistic adrenoceptor activity in human blood platelets Potency ratio: IC50(medetomidine)/IC50(analog); format: functional; procedure, shortened: as §2
[10] = Antagonistic activity against alpha2 adrenoceptor in human blood platelets expressed as IC50(medetomidine)/IC50(analog); format: functional
Procedure, shortened: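 Human platelet-rich plasma; inhibitor at various concentrations added 1 min before triggering aggregation with epinephrine (30-100 µM); aspirin 1 mM routinely added to study the primary-wave aggregation response.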

[11] = target: T1, Adrenergic receptor alpha-1; assay: 50% Molar effective concentration for agonistic activity against Alpha-1 adrenergic receptor in rat aorta; format: functional, tissue-based; procedure, shortened: as §3
[12] = target: T4, Adrenergic receptor alpha-2; assay: Antagonistic activity against Alpha-2 adrenergic receptor in human blood platelets; format: functional, tissue-based
Procedure, shortened: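 Human platelet-rich plasma pretreated with 1 mM aspirin. Inhibitor at various concentrations added 1 min before epinephrine (30-100 µM). Primary-wave aggregation measured; IC50 is the molar 50% inhibitory concentration.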

## CCC(c1c[nH]cn1)c1cccc2ccccc12 (stereo unspecified)
[1]
  Ki: 574 nM
[2]
  Ratio: 3.48
[3]
  Ki: 165 nM

## C=C(c1c[nH]cn1)c1cccc2ccccc12
[1]
  Ki: 1734 nM
[2]
  Ratio: 14.2
[3]
  Ki: 122 nM

## c1ccc2c3c(ccc2c1)CCCC3c1c[nH]cn1 (stereo unspecified)
[1]
  Ki: 655 nM
[4]
  Kb: 136 nM
[5]
  IC50: 97.7 µM
[6]
  Potency ratio: 0.03
[7]
  Ki: 1449 nM

## c1cc2c3c(cccc3c1)C(c1c[nH]cn1)CC2 (stereo unspecified)
[1]
  Ki: 55 nM
[2]
  Ratio: 1.67
[5]
  IC50: 14.3 µM
[8]
  Emax: 38%
[9]
  Potency ratio: 0.2
[3]
  Ki: 33 nM

## Cc1cccc(C(C)c2c[nH]cn2)c1C (stereo unspecified) [MEDETOMIDINE]
[7]
  Ki: 25 nM

## C[C@H](N)[C@H](O)c1ccc(O)c(O)c1 [LEVONORDEFRIN]
[1]
  Ki: 9221 nM
[7]
  Ki: 205 nM

## C/C=C(\c1c[nH]cn1)c1cccc2ccccc12
[1]
  Ki: 57 nM
[4]
  Kb: 3390 nM
[2]
  Ratio: 0.03
[5]
  IC50: 215.4 µM
[9]
  Potency ratio: 0.01
[3]
  Ki: 1890 nM

## C/C=C(/c1c[nH]cn1)c1cccc2ccccc12
[1]
  Ki: 387 nM
[2]
  Ratio: 0.26
[3]
  Ki: 1474 nM

## CC(c1c[nH]cn1)c1cccc2ccccc12 (stereo unspecified)
[10]
  Potency ratio: 0.69
[1]
  Ki: 224 nM
[2]
  Ratio: 17.2
[8]
  Emax: 39%
[11]
  EC50: 153 nM
[12]
  IC50: 4.3 µM
[3]
  Ki: 13 nM
